Each block holds one compound with its values, some of them ahead of it.
Key:
SOX11 DBD = details: cited from earlier work
(His)6-SOX11-DBD = target: T1, (His)6-SOX11-DBD (Homo sapiens, UniProt P35716); experiment: Surface plasmon resonance binding to immobilized SOX11-DBD; details: 25 °C
T1 sequence (P35716 49-117 limits assumed): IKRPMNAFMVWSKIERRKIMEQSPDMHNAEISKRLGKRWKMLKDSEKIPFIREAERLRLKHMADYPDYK

[1] = tested on: DNA (topoisomerase I relaxation of supercoiled plasmid DNA); experiment: Topoisomerase-based DNA unwinding assay; type: biochemical; details: 20 μM
MCL patients = details: cited from earlier work; for duration of response: MCL patients
[2] = tested on: pBTK in JeKo-1, Z-138, Mino and JVM-2; experiment: PhosphoFlow pBTK-Y223, all four MCL cell lines; type: cell-based, human; details: 24 hours; 1 μM and 10 μM Ibrutinib (Figure 5B)
MCL cell lines = experiment: Activity in MCL cell lines; type: cell-based, human
SOX11-DNA interaction = target: T2, SOX11-DNA interaction (Homo sapiens, UniProt P35716); experiment: Fluorescence anisotropy; type: biochemical; details: 20 μM of compound
T2 sequence (P35716 49-117 limits assumed): T1 sequence (P35716 49-117 limits assumed)
Procedure, shortened: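 Fluorescence anisotropy read at fluorescein excitation/emission wavelengths to follow SOX11–DNA binding in the presence of test compound. Unlabeled DNA served as the competitive positive control. Read-out: percent inhibition of DNA binding.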

binding affinity to SOX11-DBD (SPR) ((His)6-SOX11-DBD): displayed expected affinities
Compound: O=C(O)c1c(O)cccc1CCc1ccc2ccccc2c1 [Sm4]
concentration inhibiting SOX11 DBD (SOX11 DBD): sub-millimolar concentrations

Compound: C=CC(=O)N1CCC[C@@H](n2nc(-c3ccc(Oc4ccccc4)cc3)c3c(N)ncnc32)C1 [Ibrutinib]
direct DNA binding / interference with DNA unwinding activity of topoisomerase I [1]: do not directly bind DNA
duration of response (MCL patients): 17.5 months
overall response rate (MCL patients; relapsed MCL patients): 60%
pBTK level in all four cell lines [2]: reduced pBTK level in all four cell lines

inhibition of DNA binding (SOX11-DNA interaction): > 50%
Compound: Cc1cc2nc3c(=O)[nH]c(=O)nc-3n(C[C@H](O)[C@H](O)[C@H](O)COP(=O)(O)OP(=O)(O)OC[C@H]3O[C@@H](n4cnc5c(N)ncnc54)[C@H](O)[C@@H]3O)c2cc1C [Flavitan]
activity in MCL cell lines (MCL cell lines): inactivity in MCL cell lines

Compound: CC1(C)CCC(CN2CCN(c3ccc(C(=O)NS(=O)(=O)c4ccc(NCC5CCOCC5)c([N+](=O)[O-])c4)c(Oc4cnc5[nH]ccc5c4)c3)CC2)=C(c2ccc(Cl)cc2)C1 [Venetoclax]
duration of response (MCL patients): 14 months

— PMC8364871 (Clinical cancer research : an official journal of the …, 2021)
